Hits are enriched below; roughly 6.9% of the tested compounds scored in any of these assays.
PTK2B oligo ant = antagonists of human Pyk2 oligomerization; Q14289; Q293 cells, Pyk2 FERM NanoBiT luminescence; hits give low values; z-score (the deposit names both 25 µM and 10 µM); 99,000 compounds, 0.83% hits;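 active means Z-score of -3 or lower, scaled per plate to the spread of control and sample wells; inactive means z-score above -3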;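 further: negative z-score means lost luminescence so less FERM oligomerization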
PostGolgi yeast = growth inhibition of a yeast mutant, post-Golgi transport screen | inhibition, % at 10 µM | post-Golgi transport phenotypic cell assay | AID 739 | 98,000 compounds, 0.9% hits;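 further: yeast cells grown in 1536-well plates; yeast grown about 18 h at 30C before absorbance read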
PostGolgi ctrl = yeast control strain growth, post-Golgi counter-screen | inhibition, % at 10 µM | efflux-deficient yeast background strain, growth absorbance A615, 16 h | 98,000 compounds, 5% hits
FAK inh = inhibitors of human focal adhesion kinase | Q05397 | 97,000 compounds, 0.84% hits | inhibition, %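 (tested at 7 µM)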 | biochemical FAK kinase activity assay; in the data active means inhibition above about 19%
Calb biofilm kill = kills Candida albicans biofilms; inhibition, % at 6 µM; 85,000 compounds, 0.14% hits; AID 834; C. albicans biofilm + clotrimazole, Alamar Blue;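 active means inhibition above 20%; inactive means inhibition below 20%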;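 further: preformed 24 hr biofilms exposed to compound for 48 hr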
tolC growth inh = E. coli tolC mutant growth inhibition; growth inhibition, % at 10 µM (by protocol); E. coli BW25113 tolC mutant growth, OD615; 65,000 compounds, 2.2% hits;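 active means growth inhibition at or above a cutoff equal to the mean over every tested compound plus 3 SD, cut at about 60% in these data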;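 further: growth measured after 20 h incubation at 37 °C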
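Test system: tolC-deleted E. coli BW25113 | Medium: LB with kanamycin 50 µg/mL | Compound dosing: Single concentration, 10 µM final per compound | Schedule: 37 °C, 20 h exposure | Measured by: OD at 615 nm | Evaluation: Percent growth inhibition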
Numbers stand for hits; - = inactive; . = no result given. Unless noted, no stated cut-off is given here; in the data, active means inhibition above about 30%; inactive means the rest.

SMILES	PTK2B oligo ant	PostGolgi yeast	PostGolgi ctrl	FAK inh	Calb biofilm kill	tolC growth inh
O=[N+]([O-])c1ccccc1N/N=C\c1ccccc1Cl	-	-	-	-	.	.
Cc1ccc(-c2cc(-c3cccc(F)c3)n[nH]2)c(O)c1	-	-	43	-	-	-
O=C(Nc1nc2ccccc2s1)C1CC(=O)N(c2ccc(Cl)cc2)C1 (centres undefined)	-	-	40	-	-	.
O=C1C(Cl)=C(NCC2CCCO2)C(=O)N1C1CCCCC1 (centres undefined)	-	-	41	-	-	-
O=C(c1cc(-c2ccc(Cl)cc2)n(-c2cc(Cl)ccc2Cl)n1)N1CCOCC1	-	-	43	-	.	.
O=C(CCc1ccccc1)Nc1nnc(-c2cccs2)o1	.	-	-	-	-	-
COc1ccc2c(c1)[nH]c1c(=O)n(Cc3ccccn3)cnc12	-	-	-	-	-	.
Cc1ccc(OCC(=O)N2N=C(C(F)(F)F)CC2(O)C(C)(C)C)cc1C (centres undefined)	-	-	33	-	-	.
Cc1[nH]c2ccccc2c1Cc1n[nH]c(=S)o1	.	-	-	-	-	.
O=C(C1CCCN(S(=O)(=O)Cc2ccccc2)C1)N1CCC(Cc2ccccc2)CC1 (centres undefined)	-	-	34	-	-	.
CCOC(=O)N1CCN(CC(=O)c2c[nH]c3ccc(F)cc23)CC1	.	-	-	-	-	.
CN(C(=O)/C(N=Nc1cccc(C(F)(F)F)c1)=C(\O)C(F)(F)F)c1ccccc1	-	-	38	-	.	.
CCOC(=O)c1ccc(-n2[nH]c(-c3ccccc3)cc2=O)cc1	-	-	-	-	-	62
Cc1ccc(C)c(-c2nn(-c3cc(N4CCN(CCO)CC4)ccc3[N+](=O)[O-])c(=O)c3ccccc23)c1	-	-	48	-	.	.
COc1ccc(S(=O)(=O)N2CCCC(C(=O)NCc3ccccn3)C2)cc1Cl (centres undefined)	-	-	-	-	-	-
Cc1cc(NC(=O)CSc2c(C)[nH]c3ccccc23)no1	.	-	30	.	-	-
O=C(CSc1nnc(-c2cccs2)n1-c1cccc(Cl)c1)c1cccc2c1OCCO2	-3.1	-	-	-	-	.
CC(C)(C)C1(c2ccccc2)NC(=O)N(CC(=O)N2CCOCC2)C1=O (centres undefined)	-	-	-	-	-	-
COc1cccc(OCC(O)CN2CCC(Cc3ccccc3)CC2)c1 (centres undefined)	-	-	-	-	-	-
CCCCCOC(=O)c1[nH]c2c(c1C)C(=O)C(C(=O)OC)C(C)C2 (centres undefined)	-	-	-	-	-	75
Cc1ccc(Cl)cc1NC(=O)c1cnn2c1NC(c1ccco1)CC2C(F)(F)F (centres undefined)	-	41	58	-	-	.
CCOC(=O)c1c(CN2CCCCC2C)oc2ccc(OC)cc12 (centres undefined)	-	30	-	-	-	.
COC(=O)NCC(c1cccnc1)N1CCN(c2ccccc2)CC1 (centres undefined)	.	-	-	-	-	-
CCOC(=O)c1cc2c(=O)n3ccccc3nc2n(Cc2ccc(Cl)cc2)c1=N	.	.	.	.	-	-
COc1ccc(NC(=O)CSc2nc(C)c3c(c2C#N)CCCC3)cc1	-	-	-	-	-	.
SMILES	PTK2B oligo ant	PostGolgi yeast	PostGolgi ctrl	FAK inh	Calb biofilm kill	tolC growth inh
COc1ccc(CCNC(=O)CCNS(=O)(=O)c2cccc3nsnc23)cc1OC	-	-	-	.	-	-
C=CCn1c(SCc2csc(C)n2)nc2sc3c(c2c1=O)CCC(C)C3 (centres undefined)	-	.	.	-	-	.
CC1=NN(c2ccccc2)C(=O)/C1=C\N1CC(C)OC(C)C1 (centres undefined)	-	-	-	-	.	.
CC(=O)Oc1ccc2ccccc2c1C(NC(=O)Cc1ccccc1)c1ccc(Cl)cc1 (centres undefined)	-4	-	-	-	.	.
CCOC(=O)c1ccccc1NC1c2ccccc2C(=O)N1c1ccc(C)cn1 (centres undefined)	.	-	48	.	-	-
Cc1nn(Cc2ccc(Cl)cc2)c(C)c1NC(=O)c1noc2c1CCCCC2	-	-	-	.	-	84
CCCCNC(=O)OC(C)CNC(=O)Oc1cccc(C)c1 (centres undefined)	-	-	-	.	-	-
COc1ccc(S(=O)(=O)n2nc(-c3cc(OC)c(OC)c(OC)c3)cc2N)cc1OC	.	-	-	.	-	-
Cc1ccc(NC(=O)NC(=O)N(C(C)C)S(C)(=O)=O)nc1	-	.	.	.	.	.
O=S(=O)(c1ccccc1)c1cnn(-c2ccccc2)c1-c1ccc(F)cc1	-	-	-	-	.	.
CCOC(=O)c1ccc(N2C(=O)CC(N3CCN(C(=O)c4ccco4)CC3)C2=O)cc1 (centres undefined)	-	-	-	-	-	-
CCC(C)C(NC(=O)C1CCC(C)CC1)C(=O)NC(CCSC)C(=O)OC (centres undefined)	-	-	-	-	-	.
CCN(CC)S(=O)(=O)c1ccc(C(=O)Nc2nnc(C(C)C)s2)cc1	.	-	-	-	-	-
CC(=O)Nc1nc(C=C(Cl)Cl)cs1	-	-	33	.	-	-
CCCSc1oc(-c2ccco2)nc1S(=O)(=O)c1ccccc1	-	-	33	-	-	84
CCCn1c(NC(=O)c2cccc(S(=O)(=O)N3CCCC3)c2)nc2ccccc21	-3.9	-	36	.	-	-
CCc1nnc(NC(=O)c2ccc(S(=O)(=O)N3CCCCC3C)cc2)s1 (centres undefined)	-	-	-	-	-	-
CC(=O)N1N=C(c2ccc(C)cc2)OC1c1ccc(C(C)C)cc1 (centres undefined)	-	-	-	-	-	.
N#Cc1ccc(-c2ccc(OCC(O)Cn3nnc4ccccc43)cc2)cc1 (centres undefined)	-	-	35	-	-	-
CC(=O)c1ccc(OCC(O)Cn2nnc3ccccc32)cc1 (centres undefined)	-	-	-	-	.	-
CNc1cc(CSC)nc(SCc2ccc(Cl)cc2Cl)n1	-	-	39	-	.	.
Cc1ccc(S(=O)(=O)N2CCOCC2)cc1NC(=O)c1cc2c(s1)CCC2	-	-	-	-	.	.
Cc1cc(C)cc(N(CC(=O)NCCSc2ccccn2)S(=O)(=O)c2ccccc2)c1	-	-	31	-	.	.
O=C(O)C1CC(c2ccc(F)cc2)=NO1 (centres undefined)	-	-	-	-	.	.
COc1ccc(O)c(-c2cc(-c3cccc(Br)c3)n[nH]2)c1	-	93	74	-	-	-
Cc1ccccc1-c1nc(S(=O)(=O)c2ccc(Br)cc2)c(NCc2cccnc2)o1	-3.4	-	31	-	-	.
COCCC(=O)NC12CC3CC(CC(C3)C1)C2	-	-	35	-	-	-
O=C(CCn1c(=O)oc2ccccc21)N1CCN(c2ccccc2F)CC1	-	-	-	-	-	-
C/C(=N\OC(=O)NC1CCCCC1)c1sc(-c2ccccc2)nc1C	-	-	34	-	.	.

From PubChem
